In ChEMBL document CHEMBL3758175, “Bis-isatin hydrazones with novel linkers: Synthesis and biological evaluation as cytotoxic agents” (Eur J Med Chem, 2016):

Key:
[1] = Cytotoxicity against human HCT116 cells assessed as cell viability after 24 hrs by crystal violet staining assay; assay type: functional, cell-based; conditions: HCT-116, 24 h
Summary of the method: (§1)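 Cells were kept as monolayers in RPMI-1640 with 10% heat-inactivated FCS and 50 µg/ml gentamycin at 37 °C under 5% CO2. They were seeded at 3,000 cells/well and, 24 h later, washed with PBS (pH 7.2). Ten dilutions in fresh medium were added for 24 h at 37 °C, with a 1% DMSO vehicle control. Survivors were stained with crystal violet, lysed with 33% acetic acid and read at 490 nm against untreated cells. IC50 was taken from graphic plots; mean of at least three experiments.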

HepG2 [2] = assay: Cytotoxicity against human HepG2 cells assessed as cell viability after 24 hrs by crystal violet staining assay; assay type: functional, cell-based; conditions: HepG2, 24 h; summary of the method: as §1
MCF7 [3] = assay: Cytotoxicity against human MCF7 cells assessed as cell viability after 24 hrs by crystal violet staining assay; assay type: functional, cell-based; conditions: MCF7, 24 h
HepG2 [4] = assay: Cytotoxicity against human HepG2 cells assessed as growth inhibition after 72 hrs by Sulforhodamine B colorimetric assay; assay type: functional, cell-based; conditions: HepG2, 72 h
L1210 = assay: Cytotoxicity against mouse L1210 cells assessed as cell growth inhibition by MTT assay; assay type: functional, cell-based
[5] = Cytotoxicity against human KB3-1 cells assessed as cell survival after 72 hrs by MTT assay; assay type: functional, cell-based; conditions: KB 3-1, 72 h
[6] = Cytotoxicity against human KBV1 cells assessed as cell survival after 72 hrs by MTT assay; assay type: functional, cell-based; conditions: KB-V1, 72 h
MCF7 [7] = assay: Induction of apoptosis in human MCF7 cells at IC50 after 24 hrs by annexin V-FITC/propidium iodide staining based flow cytometry relative to control; assay type: functional
MCF7 [8] = assay: Induction of apoptosis in human MCF7 cells assessed as viable cells at IC50 after 24 hrs by annexin V-FITC/propidium iodide staining based flow cytometry (reference value: 96.3%); assay type: functional
MCF7 [9] = assay: Induction of apoptosis in human MCF7 cells assessed as early apoptotic cells at IC50 after 24 hrs by annexin V-FITC/propidium iodide staining based flow cytometry (reference value: 3.70%); assay type: functional
MCF7 [10] = assay: Cell cycle arrest in human MCF7 cells assessed as accumulation at pre-G phase at IC50 after 24 hrs by flow cytometric analysis relative to control; assay type: functional
MCF7 [11] = assay: Cell cycle arrest in human MCF7 cells assessed as decrease in cell level at G0/G1 phase at IC50 after 24 hrs by flow cytometric analysis relative to control; assay type: functional; parameters: scale not given: the % may be the effect or the level left
MCF7 [12] = assay: Induction of apoptosis in human MCF7 cells assessed as late apoptotic cells at IC50 after 24 hrs by annexin V-FITC/propidium iodide staining based flow cytometry relative to control; assay type: functional
MCF7 [13] = assay: Induction of apoptosis in human MCF7 cells assessed as necrotic cells at IC50 after 24 hrs by annexin V-FITC/propidium iodide staining based flow cytometry relative to control; assay type: functional
MCF7 [14] = assay: Cell cycle arrest in human MCF7 cells assessed as accumulation at G2/M phase at IC50 after 24 hrs by flow cytometric analysis relative to control; assay type: functional
MCF7 [15] = assay: Cytotoxicity against human MCF7 cells assessed as growth inhibition after 72 hrs by Sulforhodamine B colorimetric assay; assay type: functional, cell-based; conditions: MCF7, 72 h
[16] = target: Cyclin-dependent kinase 2/cyclin E1 (Homo sapiens, UniProt P24941); assay: Inhibition of GST-tagged recombinant human CDK2/cyclin E expressed in insect SF-9 cells after 10 mins by scintillation counting analysis in presence of [gamma-33P]-ATP; parameters: species or system Sf9

| SMILES | IC50 [1] [µM] | IC50 (HepG2 [2]) [µM] | IC50 (MCF7 [3]) [µM] | other results |
| --- | --- | --- | --- | --- |
| COc1ccc2c(c1)/C(=N/NC(=O)c1cncc(C(=O)N/N=C3\C(=O)Nc4ccc(OC)cc43)c1)C(=O)N2 | 45.4 | 36.5 | 66.5 |  |
| O=C1Nc2ccc(F)cc2/C1=N/Nc1nc(-c2ccccc2)nc2ccccc12 |  |  |  | IC50 (HepG2 [4]): 1 µM |
| Cc1ccc2c(c1)/C(=N/NC(=O)N/N=C1\C(=O)Nc3ccc(C)cc31)C(=O)N2 |  |  |  | IC50 (L1210): 16 µM |
| Cc1ccc2c(c1)/C(=N/NC(=O)C(=O)N/N=C1\C(=O)Nc3ccc(C)cc31)C(=O)N2 | > 100 | > 100 | 55.9 |  |
| O=C1Nc2ccc([N+](=O)[O-])cc2/C1=N/NC(=O)c1cncc(C(=O)N/N=C2\C(=O)Nc3ccc([N+](=O)[O-])cc32)c1 | > 100 | 75.9 | 88.8 |  |
| COc1ccc2c(c1)/C(=N/NC(=O)c1[nH]c(C)c(C(=O)N/N=C3\C(=O)Nc4ccc(OC)cc43)c1C)C(=O)N2 | > 100 | 83.5 | 78.8 |  |
| O=C1Nc2ccc(Cl)cc2/C1=N/N=C1\C(=O)N(c2ccccc2)c2ccccc21 |  |  |  | IC50 [5]: 6.79 µM; IC50 [6]: 6.07 µM |
| Cc1[nH]c(C(=O)N/N=C2\C(=O)Nc3ccc([N+](=O)[O-])cc32)c(C)c1C(=O)N/N=C1\C(=O)Nc2ccc([N+](=O)[O-])cc21 | > 100 | 86.9 | > 100 |  |
| Cc1c(C(=O)N/N=C2\C(=O)Nc3ccccc32)c(C)n(C)c1C(=O)N/N=C1\C(=O)Nc2ccccc21 | > 100 | > 100 | > 100 |  |
| Cc1[nH]c(C(=O)N/N=C2\C(=O)Nc3ccccc32)c(C)c1C(=O)N/N=C1\C(=O)Nc2ccccc21 | 76.5 | 30.1 | 69.2 |  |
| Cc1ccc2c(c1)/C(=N/NC(=O)c1[nH]c(C)c(C(=O)N/N=C3\C(=O)Nc4ccc(C)cc43)c1C)C(=O)N2 | 45.9 | > 100 | 46.1 |  |
| Cc1[nH]c(C(=O)N/N=C2\C(=O)Nc3ccc(Br)cc32)c(C)c1C(=O)N/N=C1\C(=O)Nc2ccc(Br)cc21 | 37.3 | 32.4 | 36.7 |  |
| O=C1Nc2ccc(F)cc2/C1=N/NC(=O)c1cncc(C(=O)N/N=C2\C(=O)Nc3ccc(F)cc32)c1 | 24.5 | 76.3 | 38 |  |
| O=C(N/N=C1\C(=O)Nc2ccc([N+](=O)[O-])cc21)C(=O)N/N=C1\C(=O)Nc2ccc([N+](=O)[O-])cc21 | 56.2 | 25.8 | 91.2 |  |
| COc1ccc2c(c1)/C(=N/NC(=O)c1c(C)c(C(=O)N/N=C3\C(=O)Nc4ccc(OC)cc43)n(C)c1C)C(=O)N2 | 3.31 | 6.99 | 1.84 | fold change (FC) (MCF7 [7]): 6.7; Activity (MCF7 [8]): 74.5%; Activity (MCF7 [9]): 25%; fold change (FC) (MCF7 [10]): 5; Activity (MCF7 [11]): 18.5%; Activity (MCF7 [12]): 0.36%; Activity (MCF7 [13]): 0.18%; fold change (FC) (MCF7 [14]): 1.83 |
| O=C(N/N=C1\C(=O)Nc2ccc(Br)cc21)C(=O)N/N=C1\C(=O)Nc2ccc(Br)cc21 | 98.7 | 77.8 | 91.9 |  |
| Cc1[nH]c(C(=O)N/N=C2\C(=O)Nc3ccc(F)cc32)c(C)c1C(=O)N/N=C1\C(=O)Nc2ccc(F)cc21 | 77 | 78.4 | 76.3 |  |
| Cc1ccc2c(c1)/C(=N/NC(=O)c1c(C)c(C(=O)N/N=C3\C(=O)Nc4ccc(C)cc43)n(C)c1C)C(=O)N2 | 38.6 | 22.1 | 29.9 |  |
| O=C1Nc2ccccc2/C1=N/NC(=O)c1cncc(C(=O)N/N=C2\C(=O)Nc3ccccc32)c1 | 39.2 | 72.7 | 39.1 |  |
| COc1ccc(-c2nc(N/N=C3\C(=O)Nc4ccc(Cl)cc43)c3ccccc3n2)cc1OC |  |  |  | IC50 (MCF7 [15]): 2.1 µM |
| O=C1Nc2ccc(Br)cc2/C1=N/NC(=O)c1cncc(C(=O)N/N=C2\C(=O)Nc3ccc(Br)cc32)c1 | 23.7 | 30.1 | 34.5 |  |
| COc1cccc2c1C(=O)c1c(O)c3c(c(O)c1C2=O)C[C@@](O)(C(=O)CO)C[C@@H]3O[C@H]1C[C@H](N)[C@H](O)[C@H](C)O1 [DOXORUBICIN] | 3.7 | 3.56 |  |  |
| O=C1/C(=C2\Nc3ccccc3C2=O)Nc2ccccc21 [INDIGO] |  |  |  | IC50 [16]: 1 µM |
